Test results published in the array DNA melting data of Ke et al. (doi:10.1101/2024.01.08.574731).

How the values were obtained:
[1] = melting temperature; fluorescence melt of hairpins on a sequencing array, two-state fit, raised by 9.35 °C to match UV melts; conditions: sodium 0.088 M
Summary of the method: (§1)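 On a sequenced MiSeq flow cell, library hairpins with annealed Cy3 and quencher oligos were imaged for Cy3 fluorescence in 2.5 °C steps up to 60 °C, in 50 mM Na-HEPES pH 8.0, 25 mM NaCl. Normalisation used pre-quench Cy3 and control constructs. Bootstrapped two-state fits gave melting temperature and folding enthalpy, combined by inverse variance across four replicates and with fitted temperatures raised by 9.35 °C to match UV melts.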

[2] = folding enthalpy; higher = less favourable; fluorescence melt of hairpins on a sequencing array, two-state fit; conditions: sodium 0.088 M
Summary of the method: as §1

Sequence	Tm [1] [°C]	folding enthalpy [2] [kcal/mol]
GATCCTTCGAGGATC ((((((...))))))	54.4	-28.7
GATCCTTCTGAGGATC ((((((....))))))	53.7	-38.4
GATCCTTGGAGGATC ((((((...))))))	50.4	-42
GATCCTTTAAAGGATC ((((((....))))))	53.4	-40.9
GATCCTTTGAAGGATC ((((((....))))))	52.4	-36
GATCCTTTTTAGGATC ((((((....))))))	53.9	-34.7
GATCGAAAGCTCGATC ((((((....))))))	48.7	-29.6
GATCGAAAGTCGATC ((((((...))))))	48.8	-30.5
GATCGAACAGTCGATC ((((((....))))))	47.7	-31.4
GATCGAACATCGATC ((((((...))))))	49	-37.3
GATCGAACCTCGATC ((((((...))))))	50.7	-34.4
GATCGAAGAATCGATC ((((((....))))))	47.1	-28.4
GATCGAAGAGTCGATC ((((((....))))))	47.5	-31.6
GATCGAAGCGTCGATC ((((((....))))))	51.1	-39.9
GATCGAAGGTCGATC ((((((...))))))	50.9	-25.6
GATCGAAGTGTCGATC ((((((....))))))	51.2	-42.2
GATCGAATATCGATC ((((((...))))))	50.4	-33.4
GATCGAATCGTCGATC ((((((....))))))	51.4	-32.1
GATCGAATCTTCGATC ((((((....))))))	54.2	-42.4
GATCGAATTTCGATC ((((((...))))))	51.5	-46.1
GATCGACCAATCGATC ((((((....))))))	49	-34.2
GATCGACCACTCGATC ((((((....))))))	50.5	-38.1
GATCGACCAGTCGATC ((((((....))))))	57.4	-43.9
GATCGACCTATCGATC ((((((....))))))	51	-38.9

Sequence	Tm [1] [°C]	folding enthalpy [2] [kcal/mol]
GATCGACGATCGATC ((((((...))))))	49.2	-20.6
GATCGACGGCTCGATC ((((((....))))))	50.5	-42.7
GATCGACGGGTCGATC ((((((....))))))	63.3	-46
GATCGACTACTCGATC ((((((....))))))	50.7	-36.5
GATCGAGAATTCGATC ((((((....))))))	57.4	-39.7
GATCGAGATTCGATC ((((((...))))))	50.4	-41.4
GATCGAGATTTCGATC ((((((....))))))	51.8	-46.7
GATCGAGCACTCGATC ((((((....))))))	57.6	-42.9
GATCGAGCATCGATC ((((((...))))))	58.7	-41.3
GATCGAGCCATCGATC ((((((....))))))	59.2	-39.7
GATCGAGCCTCGATC ((((((...))))))	52.8	-34.9
GATCGAGCCTTCGATC ((((((....))))))	56.4	-39.5
GATCGAGCGCTCGATC ((((((....))))))	62.2	-44
GATCGAGCTGTCGATC ((((((....))))))	51.3	-38.6
GATCGAGGAAACTCAATC (((.(((....))).)))	25.9	-10.2
GATCGAGGAAACTCGACC (.(((((....))))).)	41.4	-14.8
GATCGAGGAAACTTGGTC ((.(.((....)).).))	22.6	-8.03
GATCGAGGATTCGATC ((((((....))))))	57.9	-36.8
GATCGAGTAATCGATC ((((((....))))))	57.4	-39
GATCGAGTCTTCGATC ((((((....))))))	58.4	-37.6
GATCGATAATCGATC ((((((...))))))	49.5	-37.7
GATCGATAGGTCGATC ((((((....))))))	53	-42.2
GATCGATATATCGATC ((((((....))))))	56	-41
GATCGATCAATCGATC ((((((....))))))	53.8	-40.9

Sequence	Tm [1] [°C]	folding enthalpy [2] [kcal/mol]
GATCGATCATTCGATC ((((((....))))))	53.7	-39.5
GATCGATCCTCGATC ((((((...))))))	52.1	-40.4
GATCGATCTTCGATC ((((((...))))))	52.5	-33.6
GATCGATGATTCGATC ((((((....))))))	53.2	-36.4
GATCGATGCGTCGATC ((((((....))))))	57	-43.7
GATCGATGGGTCGATC ((((((....))))))	57.5	-39.7
GATCGATGGTCGATC ((((((...))))))	50.6	-29.4
GATCGATGGTTCGATC ((((((....))))))	51.2	-43
GATCGATGTATCGATC ((((((....))))))	58.4	-40.9
GATCGATTATTCGATC ((((((....))))))	54.2	-42.7
GATCGATTCATCGATC ((((((....))))))	59.3	-39.9
GATCGATTGATCGATC ((((((....))))))	54.8	-45.5
GATCGCAAACGCGATC ((((((....))))))	64.8	-42.1
GATCGCAATGGCGATC ((((((....))))))	67.4	-35.6
GATCGCACGGCGATC ((((((...))))))	69.3	-33
GATCGCACTGGCGATC ((((((....))))))	68.2	-34
GATCGCAGACGCGATC ((((((....))))))	67.8	-30.9
GATCGCAGGAGCGATC ((((((....))))))	68.3	-26.6
GATCGCATATGCGATC ((((((....))))))	68.8	-33.8
GATCGCATCCGCGATC ((((((....))))))	68.7	-33.4
GATCGCCACTGCGATC ((((((....))))))	65.3	-42.9
GATCGCCCAGCGATC ((((((...))))))	67.4	-32.1
GATCGCCCGCGCGATC ((((((....))))))	66.3	-30.6
GATCGCCCTCGCGATC ((((((....))))))	67.5	-27.9

Sequence	Tm [1] [°C]	folding enthalpy [2] [kcal/mol]
GATCGCCGAAAGGCATC (((.(((....))))))	37.6	-9.53
GATCGCCGACGCGATC ((((((....))))))	66.5	-35.7
GATCGCCTAAGCGATC ((((((....))))))	68	-40.8
GATCGCCTCCGCGATC ((((((....))))))	63.9	-44.6
GATCGCCTGAGCGATC ((((((....))))))	68.7	-29.1
GATCGCGAAAGCGCGATC ((((((....)))..)))	64.1	-30.8
GATCGCGAAAGCGGATC ((((((....))).)))	57	-16.4
GATCGCGAAAGCGTGATC ((((((....)))..)))	42.8	-14.3
GATCGCGCCGGCGATC ((((((....))))))	68.2	-25.3
GATCGCGTGGGCGATC ((((((....))))))	68.2	-30.8
GATCGCTAAGCGATC ((((((...))))))	67.9	-33.5
GATCGCTACGGCGATC ((((((....))))))	67.8	-40.5
GATCGCTAGCGCGATC ((((((....))))))	66.5	-34
GATCGCTATCGCGATC ((((((....))))))	67.1	-36.9
GATCGCTCATGCGATC ((((((....))))))	67.8	-40.2
GATCGCTCTGGCGATC ((((((....))))))	69.1	-37.7
GATCGCTGAGCGATC ((((((...))))))	69	-31
GATCGCTTAGGCGATC ((((((....))))))	68.6	-32.1
GATCGGAAGCCGATC ((((((...))))))	55	-34.7
GATCGGAATACCGATC ((((((....))))))	56.6	-33.1
GATCGGAATCCGATC ((((((...))))))	53.5	-34.8
GATCGGAATGCCGATC ((((((....))))))	54.9	-33.7
GATCGGACCCCGATC ((((((...))))))	54.1	-39.4
GATCGGAGACCCGATC ((((((....))))))	53	-36.6
